# Test system: U2OS
# Experiment: Multiplex assay against U2OS
# Type: toxicity, cell-based
# Details: human
# Summary of the method: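 Cells stained live at seeding with Hoechst33342, BioTracker Green Microtubule Cytoskeleton Dye, MitoTracker Red and Annexin V Alexa Fluor 680 were imaged on a CQ1 microscope at 37°C and 5% CO2 after compound addition. Their classification by CellPathfinder machine-learning gating ran from Hoechst high-intensity objects versus normal cells, to healthy, pyknosed or fragmented nuclei among normal cells, to mitotic or apoptotic among pyknosed cells. Tubulin, mitochondrial-mass and membrane-permeability phenotypes are per cents of healthy-nucleus cells.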
# [1] = 12 h, 1 µM, compound concentration 1 uM, replicate 1
# [2] = 12 h, 1 µM, compound concentration 1 uM, replicate 2
# [3] = 12 h, 10 µM, compound concentration 10 uM, replicate 1
# [4] = 12 h, 10 µM, compound concentration 10 uM, replicate 2
# [5] = 24 h, 1 µM, compound concentration 1 uM, replicate 1
# [6] = 24 h, 1 µM, compound concentration 1 uM, replicate 2
# [7] = 24 h, 10 µM, compound concentration 10 uM, replicate 1
# [8] = 24 h, 10 µM, compound concentration 10 uM, replicate 2
# [9] = 48 h, 1 µM, compound concentration 1 uM, replicate 1
# [10] = 48 h, 1 µM, compound concentration 1 uM, replicate 2
# [11] = 48 h, 10 µM, compound concentration 10 uM, replicate 1
# [12] = 48 h, 10 µM, compound concentration 10 uM, replicate 2
smiles,measurement,setting,value
O=C(CCCc1ccccc1)Nc1nc2ccccc2c(=O)s1,Population Apoptotic (%),[1],92%
same,Population Fragmented Nuclei (%),[1],26%
same,Population Healthy Nuclei (%),[1],64%
same,Population Hoechst High Intensity Objects (%),[1],2%
same,Population Membrane Permeable-Phenotype (%),[1],4%
same,Population Mitochondria Different-Phenotype (%),[1],2%
same,Population Mitotic Cells (%),[1],7%
same,Population Normal (%),[1],97%
same,Population Pyknosed Nuclei (%),[1],9%
same,Population Tubulin-Different-Phenotype (%),[1],1%
same,Total Cell Count,[1],274
same,Population Apoptotic (%),[2],55%
same,Population Fragmented Nuclei (%),[2],17%
same,Population Healthy Nuclei (%),[2],74%
same,Population Hoechst High Intensity Objects (%),[2],0%
same,Population Membrane Permeable-Phenotype (%),[2],7%
same,Population Mitochondria Different-Phenotype (%),[2],3%
same,Population Mitotic Cells (%),[2],44%
same,Population Normal (%),[2],100%
same,Population Pyknosed Nuclei (%),[2],7%
same,Population Tubulin-Different-Phenotype (%),[2],2%
same,Total Cell Count,[2],113
same,Population Apoptotic (%),[3],72%
same,Population Fragmented Nuclei (%),[3],31%
same,Population Healthy Nuclei (%),[3],58%
same,Population Hoechst High Intensity Objects (%),[3],2%
same,Population Membrane Permeable-Phenotype (%),[3],2%
same,Population Mitochondria Different-Phenotype (%),[3],0%
same,Population Mitotic Cells (%),[3],28%
same,Population Normal (%),[3],97%
same,Population Pyknosed Nuclei (%),[3],9%
same,Population Tubulin-Different-Phenotype (%),[3],1%
same,Total Cell Count,[3],270
same,Population Apoptotic (%),[4],100%
same,Population Fragmented Nuclei (%),[4],20%
same,Population Healthy Nuclei (%),[4],67%
same,Population Hoechst High Intensity Objects (%),[4],4%
same,Population Membrane Permeable-Phenotype (%),[4],7%
same,Population Mitochondria Different-Phenotype (%),[4],6%
same,Population Mitotic Cells (%),[4],0%
same,Population Normal (%),[4],95%
same,Population Pyknosed Nuclei (%),[4],11%
same,Population Tubulin-Different-Phenotype (%),[4],6%
same,Total Cell Count,[4],101
same,Population Apoptotic (%),[5],79%
same,Population Fragmented Nuclei (%),[5],22%
same,Population Healthy Nuclei (%),[5],68%
same,Population Hoechst High Intensity Objects (%),[5],1%
same,Population Membrane Permeable-Phenotype (%),[5],4%
same,Population Mitochondria Different-Phenotype (%),[5],2%
same,Population Mitotic Cells (%),[5],20%
same,Population Normal (%),[5],98%
same,Population Pyknosed Nuclei (%),[5],9%
same,Population Tubulin-Different-Phenotype (%),[5],2%
same,Total Cell Count,[5],325
same,Population Apoptotic (%),[6],84%
same,Population Fragmented Nuclei (%),[6],17%
same,Population Healthy Nuclei (%),[6],73%
same,Population Hoechst High Intensity Objects (%),[6],0%
same,Population Membrane Permeable-Phenotype (%),[6],8%
same,Population Mitotic Cells (%),[6],15%
same,Population Normal (%),[6],100%
same,Population Tubulin-Different-Phenotype (%),[6],3%
same,Total Cell Count,[6],141
same,Population Apoptotic (%),[7],86%
same,Population Fragmented Nuclei (%),[7],25%
same,Population Healthy Nuclei (%),[7],65%
same,Population Hoechst High Intensity Objects (%),[7],2%
same,Population Membrane Permeable-Phenotype (%),[7],5%
same,Population Mitochondria Different-Phenotype (%),[7],1%
same,Population Mitotic Cells (%),[7],13%
same,Population Normal (%),[7],97%
same,Population Pyknosed Nuclei (%),[7],9%
same,Population Tubulin-Different-Phenotype (%),[7],4%
same,Total Cell Count,[7],319
same,Population Apoptotic (%),[8],100%
same,Population Fragmented Nuclei (%),[8],19%
same,Population Healthy Nuclei (%),[8],71%
same,Population Hoechst High Intensity Objects (%),[8],1%
same,Population Membrane Permeable-Phenotype (%),[8],8%
same,Population Mitochondria Different-Phenotype (%),[8],2%
same,Population Mitotic Cells (%),[8],0%
same,Population Normal (%),[8],98%
same,Population Tubulin-Different-Phenotype (%),[8],3%
same,Total Cell Count,[8],124
same,Population Apoptotic (%),[9],91%
same,Population Fragmented Nuclei (%),[9],13%
same,Population Healthy Nuclei (%),[9],76%
same,Population Hoechst High Intensity Objects (%),[9],7%
same,Population Membrane Permeable-Phenotype (%),[9],3%
same,Population Mitochondria Different-Phenotype (%),[9],2%
same,Population Mitotic Cells (%),[9],8%
same,Population Normal (%),[9],92%
same,Population Pyknosed Nuclei (%),[9],9%
same,Population Tubulin-Different-Phenotype (%),[9],1%
same,Total Cell Count,[9],394
same,Population Apoptotic (%),[10],87%
same,Population Fragmented Nuclei (%),[10],19%
same,Population Healthy Nuclei (%),[10],71%
same,Population Hoechst High Intensity Objects (%),[10],5%
same,Population Mitochondria Different-Phenotype (%),[10],3%
same,Population Mitotic Cells (%),[10],12%
same,Population Normal (%),[10],94%
same,Population Pyknosed Nuclei (%),[10],8%
same,Population Tubulin-Different-Phenotype (%),[10],6%
same,Total Cell Count,[10],192
same,Population Apoptotic (%),[11],91%
same,Population Fragmented Nuclei (%),[11],20%
same,Population Healthy Nuclei (%),[11],70%
same,Population Hoechst High Intensity Objects (%),[11],2%
same,Population Membrane Permeable-Phenotype (%),[11],5%
same,Population Mitochondria Different-Phenotype (%),[11],0%
same,Population Mitotic Cells (%),[11],8%
same,Population Normal (%),[11],97%
same,Population Pyknosed Nuclei (%),[11],8%
same,Population Tubulin-Different-Phenotype (%),[11],3%
same,Total Cell Count,[11],427
same,Population Apoptotic (%),[12],95%
same,Population Fragmented Nuclei (%),[12],15%
same,Population Healthy Nuclei (%),[12],72%
same,Population Hoechst High Intensity Objects (%),[12],0%
same,Population Membrane Permeable-Phenotype (%),[12],9%
same,Population Mitochondria Different-Phenotype (%),[12],3%
same,Population Mitotic Cells (%),[12],4%
same,Population Normal (%),[12],99%
same,Population Pyknosed Nuclei (%),[12],12%
same,Population Tubulin-Different-Phenotype (%),[12],5%
same,Total Cell Count,[12],175

# Reference: ChEMBL document CHEMBL5058577, “EUbOPEN Chemogenomics Library 2 (Multiplex)” (2022)
